According to ChEMBL document CHEMBL1140988 (Eur J Med Chem, 2008):

Columns and labels:
Cannabinoid receptor 1 [1] = molecular target: T1, Cannabinoid receptor 1 (Homo sapiens, UniProt P21554); assay: Displacement of [3H]CP-55940 from human CB1 receptor expressed in CHO cells at 10 uM; type: cell-based
Method in brief: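 Competitive binding on membranes of CHO cells expressing human CB1, run by an outside contract lab. Radioligand was [3H]-CP 55940 at 0.5 nM and test compound was at 10 μM. Non-specific binding was set with an excess of unlabelled ligand. Values are % of control specific binding (displacement), n = 2.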

Cannabinoid receptor 2 [2] = molecular target: T2, Cannabinoid receptor 2 (Homo sapiens, UniProt P34972); assay: Displacement of [3H]WIN-55212-2 from human CB2 receptor expressed in CHO cells at 10 uM; type: cell-based
Method in brief: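 Human CB2 expressed in CHO cell membranes, competitive binding run by an outside contract lab. [3H]-WIN 55212-2 at 0.8 nM was displaced by test compound at 10 μM. Specific binding is total minus non-specific, the latter measured with excess unlabelled ligand. Reported as % displacement of control specific binding, n = 2.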

Cannabinoid receptor 1 [3] = molecular target: T1, Cannabinoid receptor 1; assay: biochemical; type: cell-based, CHO
Cannabinoid receptor 2 [4] = molecular target: T2, Cannabinoid receptor 2; assay: Displacement of [3H]WIN-55212-2 from human CB2 receptor expressed in CHO cells; type: cell-based
Method in brief: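 Non-specific binding was defined with excess unlabelled ligand. Ki was derived from IC50 by the Cheng-Prusoff equation, Ki = IC50/(1 + L/KD), using radioligand concentration and KD.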

T2 sequence (P34972 whole entry): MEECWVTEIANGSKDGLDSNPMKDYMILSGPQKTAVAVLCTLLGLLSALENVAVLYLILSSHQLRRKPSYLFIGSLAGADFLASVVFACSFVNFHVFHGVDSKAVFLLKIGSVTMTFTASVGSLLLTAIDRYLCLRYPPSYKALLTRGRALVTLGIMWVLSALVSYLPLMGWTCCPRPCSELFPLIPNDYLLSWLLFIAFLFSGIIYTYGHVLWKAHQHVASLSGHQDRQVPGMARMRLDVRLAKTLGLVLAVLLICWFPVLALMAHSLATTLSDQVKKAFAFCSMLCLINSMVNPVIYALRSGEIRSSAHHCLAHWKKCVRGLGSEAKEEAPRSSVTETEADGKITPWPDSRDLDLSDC
T1 sequence (P21554 whole entry): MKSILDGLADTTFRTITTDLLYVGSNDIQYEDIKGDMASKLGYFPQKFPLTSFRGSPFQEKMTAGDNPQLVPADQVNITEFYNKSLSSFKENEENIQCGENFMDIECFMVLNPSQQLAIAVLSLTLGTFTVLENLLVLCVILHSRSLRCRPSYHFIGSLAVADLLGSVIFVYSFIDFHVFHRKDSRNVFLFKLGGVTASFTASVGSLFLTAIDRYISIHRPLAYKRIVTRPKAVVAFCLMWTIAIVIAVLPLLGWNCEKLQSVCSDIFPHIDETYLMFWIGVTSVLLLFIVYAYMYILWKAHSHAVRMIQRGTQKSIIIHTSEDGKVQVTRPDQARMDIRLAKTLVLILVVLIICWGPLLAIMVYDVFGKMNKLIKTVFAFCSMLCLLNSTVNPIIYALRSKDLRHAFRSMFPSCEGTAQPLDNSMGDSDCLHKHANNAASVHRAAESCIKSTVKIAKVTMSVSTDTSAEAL

Row | SMILES | Activity (Cannabinoid receptor 1 [1]) [%] | Activity (Cannabinoid receptor 2 [2]) [%] | Ki (Cannabinoid receptor 1 [3]) [nM] | Ki (Cannabinoid receptor 2 [4]) [µM]
1 | O=C(NCCN1CCCCC1)c1cnn(-c2ccc(Cl)cc2Cl)c1-c1ccc(Cl)cc1 | 39 | 14 | – | –
2 | O=C(c1cnn(-c2ccc(Cl)cc2Cl)c1-c1ccc(Cl)cc1)N1CCCCC1 | 59 | 45 | – | –
3 | COc1ccc(-c2c(C(=O)NC3CCCCC3)cnn2-c2ccc(Cl)cc2Cl)cc1 | 64 | 76 | – | –
4 | O=C(NC12CC3CC(CC(C3)C1)C2)c1cnn(-c2ccc(Cl)cc2Cl)c1-c1ccc(Cl)cc1 | 72 | 22 | – | –
5 | O=C(NC1CCCCCC1)c1cnn(-c2ccc(Cl)cc2Cl)c1-c1ccc(Br)cc1 | 88 | 60 | 1100 | –
6 | O=C(c1cnn(-c2ccc(Cl)cc2Cl)c1-c1ccc(Cl)cc1)N1CCc2ccccc2C1 | 58 | 69 | – | –
7 | O=C(NC1CCCCCCC1)c1cnn(-c2ccc(Cl)cc2Cl)c1-c1ccc(Cl)cc1 | 84 | 44 | – | –
8 | O=C(NC1CCCC1)c1cnn(-c2ccc(Cl)cc2Cl)c1-c1ccc(Cl)cc1 | 82 | 61 | – | –
9 | O=C(NC12CC3CC(CC(C3)C1)C2)c1cnn(-c2ccc(Cl)cc2Cl)c1-c1ccc(I)cc1 | 76 | 44 | – | –
10 | O=C(NN1CC2CCCC2C1)c1cnn(-c2ccc(Cl)cc2Cl)c1-c1ccc(Cl)cc1 (centres undefined) | 86 | 56 | – | –
11 | O=C(NC1CCCCCC1)c1cnn(-c2ccc(Cl)cc2Cl)c1-c1ccc(Cl)cc1 | 78 | 50 | – | –
12 | Cc1ccc(-c2c(C(=O)NC3CCCCC3)cnn2-c2ccc(Cl)cc2Cl)cc1 | 48 | 46 | – | –
13 | O=C(NC1CCCCCC1)c1cnn(-c2ccc(Cl)cc2Cl)c1-c1ccc(I)cc1 | 90 | 61 | 1100 | –
14 | O=C(c1cnn(-c2ccc(Cl)cc2Cl)c1-c1ccc(Cl)cc1)N1CCCC1 | 49 | 43 | – | –
15 | O=C(NC1CCCCC1)c1cnn(-c2ccc(Cl)cc2Cl)c1-c1ccc(F)cc1 | 69 | 18 | – | –
16 | O=C(NC1CCCCC1)c1cnn(-c2ccc(Cl)cc2Cl)c1-c1ccc(Br)cc1 | 81 | 44 | – | –
17 | O=C(NC1CC1)c1cnn(-c2ccc(Cl)cc2Cl)c1-c1ccc(Br)cc1 | 84 | 43 | 1000 | –
18 | O=C(NC1CC1)c1cnn(-c2ccc(Cl)cc2Cl)c1-c1ccc(F)cc1 | 62 | 7 | – | –
19 | O=C(NC1CCCCC1)c1cnn(-c2ccc(Cl)cc2Cl)c1-c1ccc(Cl)cc1 | 68 | 52 | – | –
20 | O=C(NC1CC1)c1cnn(-c2ccc(Cl)cc2Cl)c1-c1ccc(Cl)cc1 | 87 | 30 | 850 | 21

Other lines, results leading:

Row | Activity (Cannabinoid receptor 1 [1]) [%] | Activity (Cannabinoid receptor 2 [2]) [%] | Ki (Cannabinoid receptor 1 [3]) [nM] | Ki (Cannabinoid receptor 2 [4]) [µM] | SMILES
21 | 78 | 42 | – | – | CN1CCN(NC(=O)c2cnn(-c3ccc(Cl)cc3Cl)c2-c2ccc(I)cc2)CC1
22 | 65 | 12 | – | – | O=C(NN1CCOCC1)c1cnn(-c2ccc(Cl)cc2Cl)c1-c1ccc(Cl)cc1
23 | 75 | 64 | – | – | O=C(NN1CCCCCC1)c1cnn(-c2ccc(Cl)cc2Cl)c1-c1ccc(Cl)cc1
24 | 64 | 59 | – | – | O=C(NC1CCCCC1)c1cnn(-c2ccc(Cl)cc2Cl)c1-c1ccc(I)cc1
25 | 61 | -23 | 16000 | – | CN1CCN(NC(=O)c2cnn(-c3ccc(Cl)cc3Cl)c2-c2ccc(Cl)cc2)CC1
26 | 43 | 7 | – | – | O=C(NN1CCCCC1)c1cnn(-c2ccc(Cl)cc2Cl)c1-c1ccc(F)cc1
27 | 29 | 27 | – | – | Cc1ccc(-c2c(C(=O)NN3CCCCC3)cnn2-c2ccc(Cl)cc2Cl)cc1
28 | 79 | 37 | – | – | O=C(NN1CCCCC1)c1cnn(-c2ccc(Cl)cc2Cl)c1-c1ccc(Cl)cc1
29 | 30 | -9 | – | – | O=C(NN1CCOCC1)c1cnn(-c2ccc(Cl)cc2Cl)c1-c1ccc(F)cc1
30 | 91 | 60 | 210 | – | O=C(NC1CC1)c1cnn(-c2ccc(Cl)cc2Cl)c1-c1ccc(I)cc1
31 | 67 | -12 | 2600 | 30 | CN1CCN(NC(=O)c2cnn(-c3ccc(Cl)cc3Cl)c2-c2ccc(Br)cc2)CC1
32 | 58 | 70 | – | – | COc1ccc(-c2c(C(=O)NN3CCCCC3)cnn2-c2ccc(Cl)cc2Cl)cc1
33 | 94 | 84 | 1300 | 1.9 | O=C(NN1CCCCC1)c1cnn(-c2ccc(Cl)cc2Cl)c1-c1ccc(I)cc1
34 | 74 | 55 | – | – | O=C(NN1CCCCC1)c1cnn(-c2ccc(Cl)cc2Cl)c1-c1ccc(Br)cc1
